# Data: ChEMBL document CHEMBL3585334, “α- and β-Santalols Directly Interact with Tubulin and Cause Mitotic Arrest and Cytotoxicity in Oral Cancer Cells” (2015)
# Calls of active or inactive are those of the source. The rule behind the calls is not given here.
# Columns and labels:
# [1] = test system: SCC-4; test: Induction of mitotic arrest in human SCC4 cells assessed as increase number of cells with a rounded morphology at 55.6 uM after 18 hrs by immunofluorescence microscopy; type: functional, cell-based
# [2] = target: T1, Tubulin (Sus scrofa) (UniProt P02554+P02550); test: Inhibition of porcine brain tubulin polymerization
# T1 sequence (P02550 whole entry, looked up): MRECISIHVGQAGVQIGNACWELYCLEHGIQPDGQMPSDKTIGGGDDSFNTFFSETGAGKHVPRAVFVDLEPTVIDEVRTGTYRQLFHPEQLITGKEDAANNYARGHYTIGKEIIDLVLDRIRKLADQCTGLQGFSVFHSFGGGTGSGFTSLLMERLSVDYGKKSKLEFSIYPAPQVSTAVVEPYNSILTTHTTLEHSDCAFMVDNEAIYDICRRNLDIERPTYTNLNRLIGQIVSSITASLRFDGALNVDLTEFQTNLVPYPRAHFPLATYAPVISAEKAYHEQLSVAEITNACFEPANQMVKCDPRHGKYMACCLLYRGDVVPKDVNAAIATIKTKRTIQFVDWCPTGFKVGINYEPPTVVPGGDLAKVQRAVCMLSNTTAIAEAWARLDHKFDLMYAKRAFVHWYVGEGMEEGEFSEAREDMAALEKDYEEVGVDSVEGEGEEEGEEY
# T1 sequence (P02554 whole entry, looked up): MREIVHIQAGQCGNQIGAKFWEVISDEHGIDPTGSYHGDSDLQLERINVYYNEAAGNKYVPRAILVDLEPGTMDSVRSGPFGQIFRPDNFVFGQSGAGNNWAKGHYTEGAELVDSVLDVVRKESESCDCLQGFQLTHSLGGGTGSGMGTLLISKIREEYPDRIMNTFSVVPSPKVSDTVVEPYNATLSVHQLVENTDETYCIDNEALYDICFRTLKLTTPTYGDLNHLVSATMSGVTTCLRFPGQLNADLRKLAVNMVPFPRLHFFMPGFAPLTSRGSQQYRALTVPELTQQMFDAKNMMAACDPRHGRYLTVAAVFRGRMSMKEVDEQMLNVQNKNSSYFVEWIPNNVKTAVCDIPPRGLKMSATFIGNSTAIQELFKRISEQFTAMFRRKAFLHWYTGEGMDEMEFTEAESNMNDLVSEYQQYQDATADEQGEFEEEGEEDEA
# [3] = test system: HN5; test: Growth inhibition of human HN5 cells after 48 hrs by sulforhodamine B assay; type: functional; details: HN5, 48 h
# Summary of the method: (§1)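 Cells grown in DMEM with 10% FBS and 50 μg/mL gentamicin. They were exposed for 48 h to at least six concentrations, and the SRB assay was the read-out. GI50 was taken from log concentration–response curves of 3–9 independent experiments, each run in triplicate. Values are ± SEM.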
# [4] = target: T1, Tubulin (Sus scrofa); test: Inhibition of porcine brain tubulin polymerization at 50 uM
# [5] = test system: SCC-4; test: Induction of cell cycle arrest in human SCC4 cells assessed as cells accumulation at G2/M phase at 4 times of LC50 concentration after 18 hrs by propidium iodide-staining based flow cytometry; type: functional
# Summary of the method: (§2)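 SCC-4 cells treated for 18 h with DMSO vehicle, 15 nM paclitaxel, or 1×, 2×, 3× or 4× LC50. Cells were stained with propidium iodide and cell-cycle distribution was read by flow cytometry. Three independent experiments.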
# [6] = Growth inhibition of human SCC4 cells after 48 hrs by sulforhodamine B assay; type: functional; details: SCC-4, 48 h; for CC50: read-out: LC50 (the source's name); summary of the method: as §1
# [7] = Growth inhibition of human HSC3 cells after 48 hrs by sulforhodamine B assay; type: functional; details: HSC-3, 48 h; for CC50: read-out: LC50 (the source's name); summary of the method: as §1
# [8] = target: T1, Tubulin (Sus scrofa); test: Binding affinity to porcine brain tubulin relative to colchicine
# Summary of the method: (§3)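 Displacement of colchicine or vinblastine from purified tubulin, with the santalol at up to 7000-fold excess over the reference drug.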
# [9] = Growth inhibition of human SCC9 cells after 48 hrs by sulforhodamine B assay; type: functional; details: SCC-9, 48 h; for CC50: read-out: LC50 (the source's name); summary of the method: as §1
# [10] = Growth inhibition of human HSC2 cells after 48 hrs by sulforhodamine B assay; type: functional; details: HSC-2, 48 h; for CC50: read-out: LC50 (the source's name); summary of the method: as §1
# [11] = Growth inhibition of human SCC25 cells after 48 hrs by sulforhodamine B assay; type: functional; details: SCC-25, 48 h; for CC50: read-out: LC50 (the source's name); summary of the method: as §1
# [12] = target: T1, Tubulin (Sus scrofa); test: Binding affinity to porcine brain tubulin relative to vinblastine; summary of the method: as §3
# [13] = Growth inhibition of human CAL27 cells after 48 hrs by sulforhodamine B assay; type: functional; details: CAL-27, 48 h; summary of the method: as §1
# [14] = test system: SCC-4; test: Induction of mitotic arrest in human SCC4 cells assessed as punctuate and numerous spindles at 55.6 uM after 18 hrs by immunofluorescence microscopy; type: functional, cell-based
# [15] = test system: SCC-4; test: Induction of cell cycle arrest in human SCC4 cells assessed as cells accumulation at G2/M phase after 18 hrs by propidium iodide-staining based flow cytometry; type: functional; summary of the method: as §2
# [16] = test system: SCC-4; test: Induction of mitotic arrest in human SCC4 cells assessed as increase number of cells with a rounded morphology at 61.2 uM after 18 hrs by immunofluorescence microscopy; type: functional, cell-based
# [17] = test system: SCC-4; test: Induction of cell cycle arrest in human SCC4 cells assessed as cells accumulation at G2/M phase at 3 times of LC50 concentration after 18 hrs by propidium iodide-staining based flow cytometry; type: functional; summary of the method: as §2
# [18] = test system: SCC-4; test: Induction of mitotic arrest in human SCC4 cells assessed as large multipolar spindles at 61.2 uM after 18 hrs by immunofluorescence microscopy; type: functional, cell-based
Compound,GI50 [3],TGI [3],inhibition [4],Activity [5],GI50 [6],TGI [6],CC50 [6],GI50 [7],TGI [7],CC50 [7],fold change (FC) [8],GI50 [9],TGI [9],CC50 [9],GI50 [10],TGI [10],CC50 [10],GI50 [11],TGI [11],CC50 [11],other results
C/C(=C/CC[C@]1(C)C2C[C@@H]3[C@H](C2)C31C)CO,5.3 µM,8.2 µM,Active,Active,4.5 µM,7.7 µM,14 µM,3.9 µM,5.4 µM,7.7 µM,> 7000,3.4 µM,5.3 µM,9 µM,4.6 µM,9.2 µM,10.8 µM,3.5 µM,6 µM,11.6 µM,Activity [1]: Active; inhibition [2]: Dose-dependent effect; LC50 [3]: 12.2 µM; fold change (FC) [12]: > 7000; GI50 [13]: 5.5 µM; LC50 [13]: 11 µM; TGI [13]: 7.6 µM; Activity [14]: Active; Activity [15]: Dose-dependent effect
C=C1[C@@H]2CC[C@@H](C2)[C@@]1(C)CC/C=C(/C)CO,6.3 µM,9.6 µM,Active,Active,5.8 µM,10 µM,14.3 µM,4.4 µM,6.1 µM,9.1 µM,> 7000,4.2 µM,6.8 µM,14.5 µM,7.3 µM,9.4 µM,11.9 µM,4.2 µM,6.3 µM,11.1 µM,Activity [16]: Active; Activity [17]: Active; Activity [18]: Active; fold change (FC) [12]: > 7000; GI50 [13]: 5.7 µM; TGI [13]: 8.4 µM; Activity [15]: Dose-dependent effect
